Measured values from the array DNA melting data of Ke et al. (doi:10.1101/2024.01.08.574731).

How the values were obtained:
[1] = melting temperature; fluorescence melt of hairpins on a sequencing array, two-state fit, raised by 9.35 °C to match UV melts; details: sodium 0.088 M
In short: (§1)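 Library hairpins on a sequenced MiSeq flow cell carried annealed Cy3 and quencher oligos, and their Cy3 fluorescence was imaged in 50 mM Na-HEPES pH 8.0 with 25 mM NaCl, in 2.5 °C steps up to 60 °C. Signals were normalised to Cy3 before quenching and to control constructs. Melting temperature and folding enthalpy were obtained from bootstrapped two-state fits, combined by inverse-variance weighting across four replicates, and the fitted temperatures were then raised by 9.35 °C to match UV melts.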

[2] = folding enthalpy; higher = less favourable; fluorescence melt of hairpins on a sequencing array, two-state fit; details: sodium 0.088 M
In short: as §1

| Sequence | Tm [1] [°C] | folding enthalpy [2] [kcal/mol] |
| --- | --- | --- |
| GCCACCCGAAAGGGAGGC (((.(((....))).))) | 67.8 | -44.3 |
| GCGTGGTCACGC ((((....)))) | 57.5 | -26.3 |
| GGATGCGAAAGCAGTTCC ((((((....)))..))) | 36 | -14.3 |
| GTCAGGCGAAAGCCAGAC (((.(((....))).))) | 59.8 | -23.4 |
| GCAGAGCGAAAGCACTGC ((((.((....)).)))) | 67.4 | -34 |
| GTTTGGGAAACCAAAC ((((((....)))))) | 53.2 | -39.5 |
| GTGGTCGAAAGACAACAC ((((((....)))..))) | 46.8 | -18.7 |
| GATCCAGCTCTGGATC ((((((....)))))) | 54 | -41.1 |
| GACAGGGGAAACCCTGCC (.(((((....))))).) | 46.4 | -13.8 |
| GCCGAGCGAAAGCTCAGC ((.((((....)))).)) | 58 | -18.1 |
| GATTGCCCGAAAGGGATC (((..(((....)))))) | 25.8 | -7.39 |
| GGGGGTGGAAACGTCCCC ((((..(....)..)))) | 48.7 | -26.2 |
| GCTTTGCGAAAGCCTAGC (((..((....))..))) | 41.1 | -13 |
| GGACGAGGAAACTCGTCC (((((((....))))))) | 68.8 | -44.4 |
| GATCCTCGTTAGGATC ((((((....)))))) | 51.7 | -39.1 |
| GGTGACGAAAGTCTTACC ((((((....)))..))) | 35.8 | -15 |
| GACTTAACGAAAGTTGTC (((..(((....)))))) | 32.2 | -16.8 |
| CGTGTCGGAAACGAGACG (((.(((....))).))) | 51.7 | -36 |
| GATCCAAGGTTGGATC ((((((....)))))) | 51.4 | -37.5 |
| GTTAACGAAAGTTTAAC ((((((....))).))) | 34.6 | -17 |
| GAGCTTGGAAACAAACTC (((.(((....))).))) | 35.8 | -23.9 |
| GTCTCGGGAAACCGGGAC (((.(((....))).))) | 55.3 | -38.4 |
| GCAGAAGAAATTCTGC ((((((....)))))) | 52.9 | -32.6 |
| GCGAGGAATCGC ((((....)))) | 54.6 | -20.5 |

| Sequence | Tm [1] [°C] | folding enthalpy [2] [kcal/mol] |
| --- | --- | --- |
| GGATGGGGAAACCTGTCC (((..((....))..))) | 41 | -29.3 |
| GGCTGGAAACAGCC (((((....))))) | 67.5 | -30.9 |
| GCGACTGGAAACGGTCGC (((((.(....).))))) | 64.7 | -46.3 |
| GGTCTTGCGAAAGCAACC (((..(((....)))))) | 28.8 | -8.24 |
| GATCAACCGCTTGATC ((((((....)))))) | 44.2 | -34.4 |
| GATCAAGCTATTGATC ((((((....)))))) | 50.2 | -40.8 |
| GCACCGCGAAAGCGTTGC (((.(((....))).))) | 56.3 | -42.6 |
| GCGCGGCGAAAGCTGAGC ((.(.((....)).).)) | 63.2 | -31.1 |
| GCATCGCGAAAGCGGAGC ((..(((....)))..)) | 54.2 | -16.5 |
| GTATCCGAAAGGAGTTAC ((((((....)))..))) | 25.3 | -14.9 |
| GTGCTAACGAAAGTTCAC (((..(((....)))))) | 25.4 | -7.2 |
| GCGCCAGGAAACCGACGC (((.(.(....).).))) | 39.4 | -29.5 |
| GCTATGCGAAAGCGCAGC (((..((....))..))) | 36.8 | -18 |
| GATCAACCGTTTGATC ((((((....)))))) | 42.8 | -35.2 |
| GCTAGCCGAAAGGCAGC (((.(((....)))))) | 58.1 | -21.7 |
| GCCCAGCGAAAGCCGTGC ((.(.((....)).).)) | 27.1 | -7.02 |
| GATCACGAAAGTGGGATC ((((((....)))..))) | 38 | -15.6 |
| GACAACGAAAGTTTCGTC ((((((....)))..))) | 32.8 | -14.1 |
| GATCGCGGGTGCGATC ((((((....)))))) | 68.4 | -34.5 |
| GCTACCGCGAAAGCGAGC (((..(((....)))))) | 35.9 | -11.5 |
| GCACAAGGAAACTTGCGC ((.((((....)))).)) | 48.4 | -37.9 |
| GTTCATGGAAACATGGAC ((.((((....)))).)) | 46.3 | -27.7 |
| GGGATGGGAAACCACCCC (((.(((....))).))) | 47.3 | -32 |
| GTGCTACGAAAGTATCAC (((.(((....))).))) | 44.6 | -35.5 |

| Sequence | Tm [1] [°C] | folding enthalpy [2] [kcal/mol] |
| --- | --- | --- |
| GATCCGATGCCGGATC ((((((....)))))) | 56.1 | -40.1 |
| GTAGTCGGAAACAACTAC (((((.(....).))))) | 33.6 | -24.5 |
| GTGTGAACGAAAGTTCAC (((..(((....)))))) | 65.6 | -12.9 |
| GATTTGGAAACAAATC ((((((....)))))) | 48.5 | -40.2 |
| AATTGGAAACAATT (((((....))))) | 31.6 | -11.3 |
| GATCTGTGACCAGATC ((((((....)))))) | 47.8 | -36.5 |
| CGCACGGAAACGTAAGCG ((((((....)))..))) | 46.4 | -34.5 |
| GATAACGGAAACGCTATC ((((.((....)).)))) | 34.4 | -29.5 |
| GCGAACCGTCGC ((((....)))) | 47.7 | -18.7 |
| GGTAACGAAAGTTCACC ((((((....))).))) | 38.3 | -21.2 |
| GCCTAGCGAAAGCTCGGC (((.(((....))).))) | 56.8 | -39.4 |
| GGATGCGAAAGCAAATCC ((((((....)))..))) | 47.1 | -21 |
| GATCCCAATCGGGATC ((((((....)))))) | 61.6 | -40.2 |
| GATCCTAGCGAGGATC ((((((....)))))) | 52.8 | -32.9 |
| GTGTTCTCGAAAGAGCAC (((..(((....)))))) | 41.8 | -24.7 |
| GATCAAACTTTTGATC ((((((....)))))) | 45.9 | -27.9 |
| GTTGGAGGAAACTTCGAC ((.(.((....)).).)) | 34.2 | -24.3 |
| GATCTCAGAGGAGATC ((((((....)))))) | 50.8 | -32.9 |
| GATCGGCATCCCGATC ((((((....)))))) | 54.1 | -40.9 |
| CGTTCGGAAACGACGACG ((((((....)))..))) | 37.5 | -15.9 |
| GATGGTGCGAAAGCAATC (((..(((....)))))) | 28.7 | -8.86 |
| GATCTATTTCTAGATC ((((((....)))))) | 38.9 | -30.2 |
| GATCATGCGGATGATC ((((((....)))))) | 47 | -34.1 |
| GTCCGTGGAAACGCGGAC (((((.(....).))))) | 62.2 | -39.8 |

| Sequence | Tm [1] [°C] | folding enthalpy [2] [kcal/mol] |
| --- | --- | --- |
| GATCTATCATAGATC ((((((...)))))) | 40.1 | -28 |
| GCGTTTGGACGC ((((....)))) | 54.2 | -19.2 |
| GCCAAGAAATTGGC (((((....))))) | 52.3 | -21.6 |
| GAAAGCGGAAACACTTTC (((((.(....).))))) | 36.2 | -29.8 |
| GATCTACGGATAGATC ((((((....)))))) | 37.8 | -23.4 |
| GCTCACGAAAGTGGAGC ((((((....))).))) | 59 | -27.5 |
| GCGGCCGAAAGGCGCCGC ((((((....)))..))) | 62.8 | -14.9 |
| GATCACGCTGTGATC ((((((...)))))) | 59.2 | -39.5 |
| GATTTCCCGAAAGGGATC (((..(((....)))))) | 26.2 | -10.4 |
| GCGAAGCGAAAGCGCCGC (((..((....))..))) | 65.4 | -17.9 |
| GCGTCGCAACGC ((((....)))) | 56.2 | -20 |
| GTTAAACGAAAGTTCAAC (((.(((....))).))) | 30.3 | -22.6 |
| GGATGCGGAAACGCATTC (.(((((....))))).) | 54.5 | -19.2 |
| GCCTAGCGAAAGCTACGC ((.((((....)))).)) | 41.8 | -19 |
| GACGGCGAAAGCCAGTC ((((((....))).))) | 60.2 | -22.7 |
| GATCGAAGATTCGATC ((((((....)))))) | 51.4 | -35.5 |
| GGGAGCGGAAACGTTCCC ((((.((....)).)))) | 55.5 | -48.9 |
| GCTACGCGAAAGCTGAGC (((..((....))..))) | 46.2 | -15.2 |
| GGTGACGGAAACGCCACC ((((.((....)).)))) | 54.3 | -48 |
| GATCCAGCCCTGGATC ((((((....)))))) | 54.1 | -48 |
| GGGGAGAAATCCCC (((((....))))) | 53.5 | -26.6 |
